# Experimental data as given in ChEMBL document CHEMBL3763047, “Flavonoid derivatives as selective ABCC1 modulators: Synthesis and functional characterization” (Eur J Med Chem, 2016).
# Calls of active or inactive are those of the source. No cut-off for these calls is given here.
# Columns and labels:
# [1] = Cytotoxicity against human ABCC1 transfected MDCK2 cells assessed as reduction in cell proliferation at 10 uM by crystal violet staining based assay; assay type: ADME, Canis lupus familiaris; conditions: dog, mdck-ii
# How it was run: (§1)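 MDCKII-MRP1 cells transfected with human ABCC1, kept in DMEM with 10% FCS at 37 °C and 5% CO₂. Kinetic crystal violet chemosensitivity assay with the modulator alone; proliferation followed over time.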
# [2] = Chemical stability in DMEM culture medium supplemented with 10% FCS at 37 degC after 48 hrs by RP-HPLC analysis; assay type: physicochemical; conditions: cattle
# How it was run: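 Compounds held in DMEM with 10% FCS at 37 °C for up to 48 h, then analysed for degradation.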
# [3] = tested on: Plasma; experiment: Metabolic stability in NMRI mouse plasma assessed as compound degradation at 140 uM after 1 min to 24 hrs by RP-HPLC analysis
# [4] = molecular target: T1, Multidrug resistance-associated protein 1 (Homo sapiens, UniProt P33527); experiment: Inhibition of human ABCC1 transfected in MDCK2 cells assessed as potentiation of etoposide-induced cytotoxicity at 1 uM by crystal violet staining based assay; assay type: cell-based; conditions: mdck-ii
# [5] = molecular target: MRP1 (ABCC1) (Homo sapiens, UniProt P33527); experiment: (§2) Inhibition of human MRP1 expressed in MDCK2 cells assessed as inhibition of calcein-AM efflux at 30 uM relative to reversan; assay type: cell-based, MDCK-II; conditions: MDCK2 cells expressing human MRP1, probe calcein-AM, read-out: Imax
# How it was run: (§3)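 MDCKII-MRP1 cells seeded at 20,000–25,000/well and washed next day with HEPES loading buffer, pH 7.4. Loaded 60 min at 37 °C with 0.5 µM calcein-AM in buffer with BSA and pluronic F127, plus compound (10 nM–100 µM). Cells were PFA-fixed, fluorescence read at 485/535 nm, DMSO control subtracted. […] Mean ± SEM, 2–4 experiments in triplicate.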
# [6] = molecular target: T2, Broad substrate specificity ATP-binding cassette transporter ABCG2 (Homo sapiens, UniProt Q9UNQ0); experiment: Inhibition of ABCG2 in human MCF7/Topo cells by Hoechst 33342 assay; assay type: cell-based
# T2 sequence (Q9UNQ0 whole entry): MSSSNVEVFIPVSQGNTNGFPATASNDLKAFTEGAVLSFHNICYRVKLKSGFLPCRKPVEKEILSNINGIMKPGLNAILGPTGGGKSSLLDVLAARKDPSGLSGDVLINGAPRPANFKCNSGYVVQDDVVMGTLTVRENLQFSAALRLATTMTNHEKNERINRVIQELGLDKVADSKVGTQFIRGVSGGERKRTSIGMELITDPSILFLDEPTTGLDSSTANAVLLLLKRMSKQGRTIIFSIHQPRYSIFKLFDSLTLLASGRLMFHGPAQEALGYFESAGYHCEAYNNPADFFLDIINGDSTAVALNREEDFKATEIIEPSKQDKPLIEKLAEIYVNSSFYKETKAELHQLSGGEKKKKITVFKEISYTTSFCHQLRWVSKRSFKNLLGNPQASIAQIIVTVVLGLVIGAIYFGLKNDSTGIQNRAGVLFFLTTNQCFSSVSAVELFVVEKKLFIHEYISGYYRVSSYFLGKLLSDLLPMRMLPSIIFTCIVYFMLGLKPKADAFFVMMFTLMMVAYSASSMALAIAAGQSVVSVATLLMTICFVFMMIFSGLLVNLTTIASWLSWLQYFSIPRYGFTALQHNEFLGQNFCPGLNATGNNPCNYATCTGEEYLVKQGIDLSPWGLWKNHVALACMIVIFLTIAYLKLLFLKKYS
# [7] = molecular target: ATP-dependent translocase ABCB1 (Homo sapiens, UniProt P08183); experiment: Inhibition of ABCB1 in human KBV1 cells assessed as inhibition of calcein-AM efflux; assay type: cell-based
# [8] = molecular target: T1, Multidrug resistance-associated protein 1; experiment: Inhibition of human ABCC1 transfected in MDCK2 cells assessed as potentiation of doxorubicin-induced cytotoxicity at 1 and 5 uM by crystal violet staining based assay; assay type: cell-based; conditions: mdck-ii
# [9] = tested on: HaCaT; experiment: Cytotoxicity against human HaCaT cells at 1 to 10 uM after 140 hrs by kinetic crystal violet staining based assay; assay type: cell-based
# How it was run: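 Spontaneously immortalized human HaCaT keratinocytes in RPMI-1640 with pyruvate, HEPES and added glucose, pre-treated with EDTA before trypsinization. Cytotoxicity followed in a kinetic assay.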
# [10] = molecular target: T3, ABCG2 (BCRP) (Homo sapiens, UniProt Q9UNQ0); experiment: Inhibition of ABCG2 in human MCF7/Topo cells at 10 uM by Hoechst 33342 assay relative to fumitremorgin C; assay type: cell-based; conditions: probe Hoechst 33342, read-out: Imax
# T3 sequence (Q9UNQ0 whole entry): T2 sequence (Q9UNQ0 whole entry)
# How it was run: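 Hoechst 33342 microplate assay in ABCG2-overexpressing MCF-7/Topo cells, kept in EMEM with 10% FCS and 550 nM topotecan. Imax relative to 10 µM fumitremorgin C (100%). IC50 from four-parameter logistic fit. Mean ± SEM, 2–4 experiments.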
# [11] = molecular target: T1, Multidrug resistance-associated protein 1; experiment: Inhibition of human ABCC1 transfected in MDCK2 cells assessed as potentiation of etoposide-induced cytotoxicity at 1 and 5 uM by crystal violet staining based assay; assay type: cell-based; conditions: mdck-ii
# [12] = molecular target: ABCB1 (P-glycoprotein) (Homo sapiens, UniProt P08183); experiment: Inhibition of ABCB1 in human KBV1 cells assessed as inhibition of calcein-AM efflux at 1 uM relative to tariquidar; assay type: cell-based; conditions: probe calcein-AM, read-out: Imax
# [13] = molecular target: T1, Multidrug resistance-associated protein 1; experiment: as §2; assay type: cell-based, MDCK-II; conditions: mdck-ii, 30 µM; how it was run: as §3
# [14] = molecular target: T2, Broad substrate specificity ATP-binding cassette transporter ABCG2; experiment: Inhibition of human ABCG2 expressed in HEK293 cells by mitoxantrone flow cytometric analysis; assay type: cell-based
# [15] = tested on: MDCK2; experiment: Antiproliferative activity against human ABCC1 transfected MDCK2 cells assessed as reduction in cell proliferation at 10 uM by crystal violet staining based assay; assay type: functional; how it was run: as §1
# [16] = tested on: MDCK2; experiment: Antiproliferative activity against human ABCC1 transfected MDCK2 cells assessed as reduction in cell proliferation at 1.5 uM by crystal violet staining based assay; assay type: functional
# T1 sequence (P33527 whole entry): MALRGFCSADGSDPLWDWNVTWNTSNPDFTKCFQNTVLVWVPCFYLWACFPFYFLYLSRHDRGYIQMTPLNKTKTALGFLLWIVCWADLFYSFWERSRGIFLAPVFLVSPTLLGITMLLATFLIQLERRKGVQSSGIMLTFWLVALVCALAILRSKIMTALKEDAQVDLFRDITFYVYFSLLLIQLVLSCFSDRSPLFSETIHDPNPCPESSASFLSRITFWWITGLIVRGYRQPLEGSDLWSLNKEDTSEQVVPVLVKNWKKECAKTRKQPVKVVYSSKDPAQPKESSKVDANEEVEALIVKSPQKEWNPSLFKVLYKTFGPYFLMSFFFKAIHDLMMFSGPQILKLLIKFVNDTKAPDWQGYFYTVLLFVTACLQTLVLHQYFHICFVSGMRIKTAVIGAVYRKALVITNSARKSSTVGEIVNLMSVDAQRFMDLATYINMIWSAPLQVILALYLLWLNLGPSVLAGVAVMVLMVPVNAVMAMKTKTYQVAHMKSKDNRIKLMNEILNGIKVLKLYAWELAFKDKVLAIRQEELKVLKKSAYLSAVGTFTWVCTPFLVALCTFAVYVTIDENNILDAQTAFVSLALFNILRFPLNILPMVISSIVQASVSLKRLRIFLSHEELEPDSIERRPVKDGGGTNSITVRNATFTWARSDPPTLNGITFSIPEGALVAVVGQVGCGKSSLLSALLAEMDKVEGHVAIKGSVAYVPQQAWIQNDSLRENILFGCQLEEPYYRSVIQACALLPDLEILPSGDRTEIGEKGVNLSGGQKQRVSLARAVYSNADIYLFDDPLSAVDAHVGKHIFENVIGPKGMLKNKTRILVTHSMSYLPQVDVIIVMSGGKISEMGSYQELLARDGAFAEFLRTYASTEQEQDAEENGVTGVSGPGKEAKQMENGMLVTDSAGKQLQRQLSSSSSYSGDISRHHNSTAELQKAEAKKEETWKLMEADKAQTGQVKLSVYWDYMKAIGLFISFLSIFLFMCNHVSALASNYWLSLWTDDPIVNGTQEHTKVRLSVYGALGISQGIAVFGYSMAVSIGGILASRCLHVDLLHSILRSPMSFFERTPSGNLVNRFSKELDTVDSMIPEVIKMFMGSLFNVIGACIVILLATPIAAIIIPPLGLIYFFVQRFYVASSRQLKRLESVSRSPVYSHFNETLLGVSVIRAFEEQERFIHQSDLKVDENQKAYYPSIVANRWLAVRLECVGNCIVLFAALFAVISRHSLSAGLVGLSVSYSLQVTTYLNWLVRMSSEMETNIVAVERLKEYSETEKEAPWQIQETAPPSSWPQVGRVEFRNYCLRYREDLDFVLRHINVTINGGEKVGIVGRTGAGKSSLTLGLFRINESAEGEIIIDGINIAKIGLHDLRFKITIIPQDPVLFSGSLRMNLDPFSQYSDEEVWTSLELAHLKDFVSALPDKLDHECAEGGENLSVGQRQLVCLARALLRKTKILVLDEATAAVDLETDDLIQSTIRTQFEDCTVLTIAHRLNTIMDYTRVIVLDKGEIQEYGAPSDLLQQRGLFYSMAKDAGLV
# Sequence of MRP1 (ABCC1) (P33527 whole entry): as above
# Sequence of ABCB1 (P-glycoprotein) (P08183 whole entry): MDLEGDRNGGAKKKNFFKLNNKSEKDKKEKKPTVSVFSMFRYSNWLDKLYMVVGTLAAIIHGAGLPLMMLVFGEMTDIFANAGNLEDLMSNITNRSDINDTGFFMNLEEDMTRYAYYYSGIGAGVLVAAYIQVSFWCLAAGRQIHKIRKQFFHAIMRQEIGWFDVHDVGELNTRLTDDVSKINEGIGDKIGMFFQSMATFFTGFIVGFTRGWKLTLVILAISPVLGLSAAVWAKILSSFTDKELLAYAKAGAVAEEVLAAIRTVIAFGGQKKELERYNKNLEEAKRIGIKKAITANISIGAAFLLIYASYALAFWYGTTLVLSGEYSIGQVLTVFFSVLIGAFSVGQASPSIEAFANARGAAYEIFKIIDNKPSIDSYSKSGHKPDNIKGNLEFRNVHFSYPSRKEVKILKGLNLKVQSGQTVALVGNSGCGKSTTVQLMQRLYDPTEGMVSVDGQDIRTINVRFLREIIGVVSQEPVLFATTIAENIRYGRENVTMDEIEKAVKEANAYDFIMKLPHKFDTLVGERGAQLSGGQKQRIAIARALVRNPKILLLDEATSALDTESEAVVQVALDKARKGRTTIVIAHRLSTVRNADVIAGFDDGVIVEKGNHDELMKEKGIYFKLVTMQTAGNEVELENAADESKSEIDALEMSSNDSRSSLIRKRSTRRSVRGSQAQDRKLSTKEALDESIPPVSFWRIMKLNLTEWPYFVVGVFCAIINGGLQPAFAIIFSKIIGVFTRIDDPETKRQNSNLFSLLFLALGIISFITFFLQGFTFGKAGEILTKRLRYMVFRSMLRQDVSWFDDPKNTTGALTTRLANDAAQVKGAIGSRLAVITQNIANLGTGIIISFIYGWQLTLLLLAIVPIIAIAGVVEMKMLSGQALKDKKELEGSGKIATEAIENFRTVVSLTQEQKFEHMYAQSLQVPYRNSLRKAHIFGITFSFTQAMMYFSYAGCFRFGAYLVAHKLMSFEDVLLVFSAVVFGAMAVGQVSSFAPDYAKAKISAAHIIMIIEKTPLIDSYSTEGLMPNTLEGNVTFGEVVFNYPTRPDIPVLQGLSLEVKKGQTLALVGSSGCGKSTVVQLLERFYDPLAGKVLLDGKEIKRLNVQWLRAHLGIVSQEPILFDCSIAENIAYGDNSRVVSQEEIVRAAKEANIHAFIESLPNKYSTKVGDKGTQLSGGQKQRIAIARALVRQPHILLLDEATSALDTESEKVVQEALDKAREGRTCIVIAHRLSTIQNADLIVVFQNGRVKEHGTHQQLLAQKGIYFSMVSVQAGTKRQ
# Sequence of ATP-dependent translocase ABCB1 (P08183 whole entry): as above
SMILES,inhibition at 30 µM [5] [%],IC50 ([6]; mcf7/topo),IC50 ([7]; kbv1),Emax at 10 µM [10] [%],IC50 ([6]; read-out: IC50) [µM],IC50 ([7]; read-out: IC50) [µM],other results
COc1cc(OC)c2c(=O)cc(N3CCN(Cc4ccc5nonc5c4)CC3)oc2c1,120,Not Active,Not Active,,,,Activity [1]: Non-toxic; Stability [2]: Stable; Stability [3]: Stable; inhibition (INH) [4]: Active; inhibition (INH) [8]: Active; Activity [9]: Non-toxic
COc1ccc(CCNC(=O)c2cc(=O)c3c(OCc4ccccc4)cccc3o2)cc1OC,,,Not Active,108,,,
CN(C)C(=O)CCSC(SCCC(=O)[O-])c1cccc(/C=C/c2ccc3ccc(Cl)cc3n2)c1.[Na+] (stereo not drawn),,Not Active,Not Active,,,,
COc1cc(OC)c2c(=O)cc(N3CCN(Cc4ccc(S(C)(=O)=O)cc4)CC3)oc2c1,,Not Active,Not Active,,,,
COc1cc(O)c2c(=O)cc(C(=O)N3CCN(Cc4ccccc4[N+](=O)[O-])CC3)oc2c1,68.8,,Not Active,90.5,34.9,,
COc1cc(OC)c2c(=O)cc(N3CCN(Cc4ccccc4)CC3)oc2c1,,Not Active,Not Active,,,,
COc1ccc(CN2CCN(c3cc(=O)c4c(OC)cc(OC)cc4o3)CC2)cc1,,,Not Active,,> 100,,
O=C(NCCCN1CCOCC1)c1cnn2c(-c3ccccc3)cc(-c3ccccc3)nc12,,,,,,6.8,Activity [1]: Non-toxic; inhibition (INH) [8]: Active; inhibition (INH) [11]: Active; inhibition at 1 µM [12]: 143%
COc1cc(OC)c2c(=O)cc(N3CCN(Cc4cccc([N+](=O)[O-])c4)CC3)oc2c1,,,,44,38.2,32.8,Imax [13]: 193.3%; inhibition at 1 µM [12]: 29.2%
COc1cc(OC)c2c(=O)cc(NCCc3ccc(OC)c(OC)c3)oc2c1,,,Not Active,,> 100,,
COc1cc(OC)c2c(=O)cc(N3CCN(c4ccc([N+](=O)[O-])cc4)CC3)oc2c1,64.1,,Not Active,22.6,,,
COc1cccc2oc(N3CCN(Cc4ccc([N+](=O)[O-])cc4)CC3)cc(=O)c12,38.8,Not Active,Not Active,,,,
COc1cc(OC)c2c(=O)cc(N3CCN(Cc4ccc(F)c(F)c4)CC3)oc2c1,141,,,50.4,66.6,58.5,inhibition at 1 µM [12]: 14.3%
O=C(c1cc(=O)c2c(OCc3ccccc3)cccc2o1)N1CCN(Cc2ccccc2)CC1,,,,84.1,16.3,15.8,% inhibition [14]: 9.8%; inhibition at 1 µM [12]: 34.3%
COc1cc(OC)c2c(=O)cc(N3CCN(Cc4ccc(C(F)(F)F)cc4)CC3)oc2c1,,,,,> 100,31.3,Imax [13]: 158.6%; inhibition at 1 µM [12]: 21.8%
COc1cc(OC)c2c(=O)cc(N3CCN(CCc4ccc([N+](=O)[O-])cc4)CC3)oc2c1,118,,,31.9,36.9,33,Stability [2]: Stable; Activity [9]: Non-toxic; inhibition at 1 µM [12]: 54.8%
COC(=O)c1ccc(CN2CCN(c3cc(=O)c4c(OC)cc(OC)cc4o3)CC2)cc1,118,,,,> 100,> 100,

SMILES,inhibition at 30 µM [5] [%],IC50 ([6]; mcf7/topo),IC50 ([7]; kbv1),Emax at 10 µM [10] [%],IC50 ([6]; read-out: IC50) [µM],IC50 ([7]; read-out: IC50) [µM],other results
COc1cc(OC)c2c(=O)cc(NCCCN3CCOCC3)oc2c1,14,Not Active,Not Active,,,,
COc1cc(OC)c2c(=O)cc(N3CCN(C(=O)c4ccc([N+](=O)[O-])cc4)CC3)oc2c1,19.7,Not Active,Not Active,,,,
COc1cc(OC)c2c(=O)cc(N3CCN(CCc4ccccc4)CC3)oc2c1,44.5,,Not Active,,> 100,,Stability [2]: Stable; Activity [9]: Non-toxic
COc1cc(OC)c2c(=O)cc(N3CCN(Cc4ccc(NC(C)=O)cc4)CC3)oc2c1,,Not Active,Not Active,,,,
COc1cc(OC)c2c(=O)cc(N3CCN(Cc4ccccc4[N+](=O)[O-])CC3)oc2c1,68.8,,,72.6,37.6,> 100,
COc1cc([C@@H]2c3cc4c(cc3[C@@H](O[C@@H]3O[C@@H]5CO[C@@H](C)O[C@H]5[C@H](O)[C@H]3O)[C@H]3COC(=O)[C@H]23)OCO4)cc(OC)c1O,,,,,,,Activity [15]: Active; Activity [16]: Active
COc1cc(OC)c2c(=O)cc(N3CCN(Cc4ccc(N)cc4)CC3)oc2c1,,Not Active,Not Active,,,,
COc1cc(OC)c2c(=O)cc(N3CCN(C)CC3)oc2c1,,Not Active,Not Active,,,,
COc1cc(OC)c2c(=O)cc(N3CCN(Cc4ccc(SC(F)(F)F)cc4)CC3)oc2c1,136,,,,> 100,36.6,inhibition at 1 µM [12]: 29.4%
COc1cc(OC)c2c(=O)cc(C(=O)N3CCN(CCc4ccc([N+](=O)[O-])cc4)CC3)oc2c1,139,,,,> 100,83.9,Stability [2]: Stable; Activity [9]: Non-toxic; inhibition at 1 µM [12]: 37.7%
COc1cc(O)c2c(=O)cc(C(=O)N3CCN(Cc4ccc([N+](=O)[O-])cc4)CC3)oc2c1,70.5,,Not Active,23.1,12,,Stability [2]: Stable; Activity [9]: Non-toxic
COc1cc(OC)c2c(=O)cc(N3CCN(Cc4ccc(S(=O)(=O)C(F)(F)F)cc4)CC3)oc2c1,98.8,,,,> 100,> 100,
COc1cc2c(cc1OC)CN(CCc1ccc(NC(=O)c3cc(OC)c(OC)cc3NC(=O)c3cnc4ccccc4c3)cc1)CC2,,,,,,0.22,
COc1cc(OC)c2c(=O)cc(N3CCN(Cc4ccc([N+](=O)[O-])cc4)CC3)oc2c1,130,,Not Active,56.9,87.8,,Stability [2]: Stable; Activity [9]: Non-toxic
COc1cc(OC)c2c(=O)cc(N3CCN(Cc4ccc(C#N)cc4)CC3)oc2c1,115,,,59.1,99.7,> 100,
COc1cc(OC)c2c(=O)cc(C(=O)N3CCN(Cc4ccc([N+](=O)[O-])cc4)CC3)oc2c1,73.1,,,,> 100,58.2,Activity [9]: Non-toxic; inhibition at 1 µM [12]: 33.4%
